Laboratory results as given in ChEMBL document CHEMBL5634186, “Structure-Activity Relationship Study of Biselyngbyolide B Reveals Mitochondrial Fission-Induced Cytotoxicity in Cancer” (ACS Med Chem Lett, 2024).
Active and inactive are the calls of the source. The calls are words filed in the database; no cut-off is given here.

Key:
[1] = system: HCT-116; test: Induction of apoptosis in human HCT-116 cells assessed as increase in p-38 phosphorylation at 1 uM incubated for 16 hrs by immunoblotting analysis; assay type: functional, cell-based
Outline: (§1)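 Immunoblot of p-JNK, JNK, p-p38 and p38 in HCT116 cells after 1 μM compound for 16 h; β-actin loading control.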

[2] = system: HCT-116; test: Induction of mitochondrial fission in human HCT-116 cells assessed as increase in DRP1 phosphorylation at S616 at 1 uM preincubated with NAC for 1 hr followed by compound addition and measured after 16 hrs by immunoblotting analysis; assay type: functional, cell-based
Outline: (§2)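 Immunoblot of p-DRP1 S616 and p-DRP1 S637 in HCT116 cells pretreated 1 h with or without 5 mM NAC, then 1 μM compound 16 h.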

[3] = system: HCT-116; test: Induction of mitochondrial fusion in human HCT-116 cells assessed as change in Mitofusin level at 0.5 to 1 uM incubated for 8 to 24 hrs by immunoblotting analysis; assay type: functional, cell-based; settings: dose 0.5-1 µM, time 8-24 hrs
Outline: (§3)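 Immunoblot in HCT116 cells: p-DRP1 S616, p-DRP1 S637, DRP1, Mitofusin1, Mitofusin2 and MFF over time (0, 8, 16, 24 h); p-DRP1 S616, S637, DRP1, Mitofusin1 and OPA at 0.5 and 1 μM. β-Actin loading control.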

[4] = system: HCT-116; test: Induction of apoptosis in human HCT-116 cells assessed as decrease in cleavage of caspase 3 at 1 uM preincubated for 16 hrs followed by Mdivi1 addition and measured after 8 hrs by immunoblotting analysis; assay type: functional, cell-based
Outline: (§4)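 HCT116 cells treated 1 μM for 16 h, post-treated with 25 μM Mdivi-1 for 8 h; immunoblot for cleaved caspase 3 and PARP1, β-actin loading control.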

[5] = system: HCT-116; test: Induction of apoptosis in human HCT-116 cells assessed as number of dead cells at 1 uM preincubated for 16 hrs followed by Mdivi1 addition and measured after 8 hrs by Calcein-AM/EthD-1 staining based confocal microscope analysis; assay type: functional, cell-based
Outline: (§5)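 HCT116 cells treated 1 μM for 16 h; DRP1 inhibited with 25 μM Mdivi-1 for 8 h. Staining 30 min with CellROX Red FM, MitoTracker Deep Red FM and LIVE/DEAD reagents; confocal imaging; mean fluorescence intensity from five fields.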

[6] = system: HCT-116; test: Induction of mitochondrial fission in human HCT-116 cells assessed as appearance of mitochondrial puncta at 1 uM incubated for 14 hrs by Mitotracker Red staining based time-lapse microscopy analysis; assay type: functional, cell-based
Outline: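 Time-lapse microscopy with MitoTracker Red over 14 h of treatment in HCT116 cells; size of mitochondrial puncta measured as fission read-out.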

[7] = system: HCT-116; test: Induction of ROS production in human HCT-116 cells assessed as altered mitochondrial architecture at 1 uM pretreated with NAC for 1 hr followed by compound addition and measured after 16 hrs by MitoTracker Deep Red staining based confocal microscopy analysis; assay type: functional, cell-based
Outline: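 HCT116 cells pretreated 1 h with or without 5 mM NAC, then 1 μM compound 16 h; MitoTracker Deep Red FM staining 30 min; confocal imaging of mitochondrial morphology with quantification.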

[8] = system: HCT-116; test: Induction of mitochondrial membrane potential loss in human HCT-116 cells incubated for 16 hrs by mitotracker red staining based confocal microscope analysis; assay type: functional, cell-based; settings: dose 0.5-1 µM
Outline: (§6)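 HCT116 cells treated 16 h with compound (0.5 or 1 μM where dosed); stained 30 min with MitoTracker Deep Red FM (membrane potential) or CellROX Red FM (ROS); confocal imaging; mean fluorescence intensity quantified from five fields.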

[9] = system: HCT-116; test: Induction of mitochondrial fission in human HCT-116 cells assessed as decrease in DRP1 phosphorylation at S637 at 0.5 to 1 uM by immunoblotting analysis; assay type: functional, cell-based; settings: dose 0.5-1 µM, time 8-24 hrs, TDE = time-dependent effect; outline: as §3
[10] = system: HCT-116; test: Induction of apoptosis in human HCT-116 cells assessed as decrease in cleavage of PARP at 1 uM preincubated for 16 hrs followed by Mdivi1 addition and measured after 8 hrs by immunoblotting analysis; assay type: functional, cell-based; outline: as §4
[11] = system: HCT-116; test: Anticancer activity against human HCT-116 cells assessed as inhibition of cell viability incubated for 16 hrs by MTT assay; assay type: functional, cell-based; settings: HCT-116, 16 h
[12] = system: HCT-116; test: Induction of apoptosis in human HCT-116 cells assessed as number of dead cells at 1 uM preincubated with selonsertib for 1 hr followed by compound addition and measured after 16 hrs by Calcein-AM/EthD-1 staining based confocal microscope analysis; assay type: functional, cell-based
[13] = system: HCT-116; test: Induction of ROS generation in mitochondria of human HCT-116 cells at 1 uM preincubated with MitoTEMPO for 1 hr followed by compound addition and measured after 16 hrs by MitoSOX Red staining based confocal microscope analysis; assay type: functional, cell-based
Outline: (§7)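 HCT116 cells pretreated 1 h with 10 μM MitoTEMPO, then compound 1 μM for 16 h. Mitochondrial superoxide by MitoSOX Red confocal imaging, intensity quantified; cytotoxicity by LIVE/DEAD kit (Calcein-AM live, EthD-1 dead), percentage dead cells quantified.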

[14] = system: HCT-116; test: Induction of apoptosis in human HCT-116 cells assessed as increase in JNK1 phosphorylation at 1 uM preincubated with NAC for 1 hr followed by compound addition and measured after 16 hrs by immunoblotting analysis; assay type: functional, cell-based
Outline: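 Immunoblot of p-JNK and JNK in HCT116 cells pretreated 1 h with or without 5 mM NAC before compound treatment; β-actin loading control.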

[15] = system: HCT-116; test: Induction of mitochondrial fission in human HCT-116 cells assessed as increase in DRP1 phosphorylation at S616 at 0.5 to 1 uM by immunoblotting analysis; assay type: functional, cell-based; settings: dose 0.5-1 µM, time 8-24 hrs, TDE = time-dependent effect; outline: as §3
[16] = system: HCT-116; test: Induction of apoptosis in human HCT-116 cells assessed as increase in p-38 phosphorylation at 1 uM preincubated with selonsertib for 1 hr followed by compound addition and measured after 16 hrs by immunoblotting analysis; assay type: functional, cell-based
Outline: (§8)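 Immunoblot of p-JNK, p-p38 and p38 in HCT116 cells pretreated 1 h with or without 50 μM selonsertib before compound treatment; β-actin loading control.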

[17] = system: HCT-116; test: Induction of mitochondrial fusion in human HCT-116 cells assessed as change in OPA1 level at 0.5 to 1 uM incubated for 8 to 24 hrs by immunoblotting analysis; assay type: functional, cell-based; settings: dose 0.5-1 µM, time 8-24 hrs; outline: as §3
[18] = system: HCT-116; test: Induction of ROS production in human HCT-116 cells assessed as deterioration of mitochondrial length and area at 1 uM incubated for 16 hrs in presence of CellLight Mitochondria-GFP by confocal microscopy analysis; assay type: functional, cell-based
Outline: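 HCT116 cells transfected with CellLight Mitochondria-GFP, treated 1 μM for 16 h; confocal images quantified for mitochondrial length and area.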

[19] = system: HCT-116; test: Induction of apoptosis in human HCT-116 cells assessed as increase in JNK1 phosphorylation at 1 uM preincubated with selonsertib for 1 hr followed by compound addition and measured after 16 hrs by immunoblotting analysis; assay type: functional, cell-based; outline: as §8
[20] = system: HCT-116; test: Induction of mitochondrial membrane potential loss in human HCT-116 cells at 1 uM preincubated for 16 hrs followed by Mdivi1 addition and measured after 8 hrs by MitoTracker Deep Red staining based confocal microscopy analysis; assay type: functional, cell-based; outline: as §5
[21] = system: HCT-116; test: Induction of ROS generation in human HCT-116 cells at 1 uM preincubated for 16 hrs followed by Mdivi1 addition for 8 hrs by CellROX Red staining based confocal microscopy analysis; assay type: functional, cell-based
[22] = system: HCT-116; test: Induction of mitochondrial fission in human HCT-116 cells assessed as decrease in DRP1 phosphorylation at S637 after 8 to 24 hrs by immunoblotting analysis; assay type: functional, cell-based; settings: dose 0.5-1 µM, time 8-24 hrs; outline: as §3
[23] = system: HCT-116; test: Induction of apoptosis in human HCT-116 cells assessed as decrease in cleavage of PARP at 1 uM pretreated with NAC for 1 hr followed by compound addition and measured after 16 hrs by immunoblotting analysis; assay type: functional, cell-based
Outline: (§9)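 HCT116 cells pretreated 1 h with 5 mM NAC, then 1 μM compound 16 h; immunoblot for cleaved caspase 3 and PARP1, β-actin loading control.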

[24] = Cytotoxicity against HEK293 cells assessed as reduction in cell viability incubated for 16 hrs by MTT assay; assay type: toxicity, cell-based; settings: human
[25] = system: HCT-116; test: Induction of apoptosis in human HCT-116 cells assessed as increase in JNK phosphorylation at 1 uM incubated for 16 hrs by immunoblotting analysis; assay type: functional, cell-based; outline: as §1
[26] = system: HCT-116; test: Induction of mitochondrial fission in human HCT-116 cells assessed as increase in DRP1 phosphorylation at S616 after 8 to 24 hrs by immunoblotting analysis; assay type: functional, cell-based; settings: dose 0.5-1 µM, time 8-24 hrs; outline: as §3
[27] = system: HCT-116; test: Induction of mitochondrial fusion in human HCT-116 cells assessed as change in MFF level at 0.5 to 1 uM incubated for 8 to 24 hrs by immunoblotting analysis; assay type: functional, cell-based; settings: dose 0.5-1 µM, time 8-24 hrs; outline: as §3
[28] = system: HCT-116; test: Induction of ROS generation in human HCT-116 cells incubated for 16 hrs by CellROX Red staining based confocal microscope analysis; assay type: functional, cell-based; settings: dose 0.5-1 µM; outline: as §6
[29] = system: HCT-116; test: Induction of ROS generation in mitochondria of human HCT-116 cells assessed as number of dead cells at 1 uM preincubated with MitoTEMPO for 1 hr followed by compound addition and measured after 16 hrs by Calcein-AM/EthD-1 staining based confocal microscope analysis; assay type: functional, cell-based; outline: as §7
[30] = system: HCT-116; test: Induction of mitochondrial fission in human HCT-116 cells assessed as decrease in DRP1 phosphorylation at S637 at 1 uM preincubated with NAC for 1 hr followed by compound addition and measured after 16 hrs by immunoblotting analysis; assay type: functional, cell-based; outline: as §2
[31] = system: HCT-116; test: Induction of ROS generation in mitochondria of human HCT-116 cells transfected with mito-GFP at 1 uM incubated for 16 hrs by CellROX Red staining based confocal microscope analysis; assay type: functional, cell-based
Outline: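 HCT116 cells transfected with CellLight Mitochondria-GFP, treated 1 μM for 16 h, stained with CellROX Red FM 30 min; confocal imaging; colocalization of GFP and CellROX Red intensities quantified.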

[32] = system: HCT-116; test: Induction of apoptosis in human HCT-116 cells assessed as decrease in cleavage of caspase 3 at 1 uM pretreated with NAC for 1 hr followed by compound addition and measured after 16 hrs by immunoblotting analysis; assay type: functional, cell-based; outline: as §9
[33] = system: HCT-116; test: Induction of mitochondrial fission in human HCT-116 cells assessed as increase in DRP1 phosphorylation at S616 at 0.5 to 1 uM incubated for 8 to 24 hrs by immunoblotting analysis; assay type: functional, cell-based; settings: dose 0.5-1 µM, time 8-24 hrs; outline: as §3
[34] = system: HCT-116; test: Induction of mitochondrial membrane potential loss in human HCT-116 cells at 0.5 to 1 uM incubated for 16 hrs by mitotracker red staining based confocal microscope analysis; assay type: functional, cell-based; settings: dose 0.5-1 µM; outline: as §6
[35] = system: HCT-116; test: Induction of ROS generation in human HCT-116 cells at 0.5 to 1 uM incubated for 16 hrs by CellROX Red staining based confocal microscope analysis; assay type: functional, cell-based; settings: dose 0.5-1 µM; outline: as §6
[36] = system: HCT-116; test: Induction of mitochondrial fission in human HCT-116 cells assessed as decrease in DRP1 phosphorylation at S637 at 0.5 to 1 uM incubated for 8 to 24 hrs by immunoblotting analysis; assay type: functional, cell-based; settings: dose 0.5-1 µM, time 8-24 hrs; outline: as §3

SMILES: C/C=C/C/C(C)=C\[C@H]1C/C=C/C=C/C[C@H](C)/C=C(\C)[C@@H](OC)CCC[C@@H](O)CC(=O)O1
- Activity [1]: Active
- Activity [2]: inactive
- Activity [3]: inactive
- Activity [4]: inactive
- Activity [5]: inactive
- Activity [6]: Active
- Activity [7]: inactive
- Activity [8]: Dose-Dependent Effect
- Activity [9]: Tde
- Activity [10]: inactive
- IC50 [11]: 0.1 µM
- Activity [12]: inactive
- Activity [13]: inactive
- Activity [14]: inactive
- Activity [15]: Tde
- Activity [16]: inactive
- Activity [17]: inactive
- Activity [18]: Active
- Activity [19]: inactive
- Activity [20]: inactive
- Activity [21]: inactive
- Activity [22]: Dose-Dependent Effect
- Activity [23]: Active
- IC50 at 16 h [24]: 23.7 µM
- Activity [25]: Active
- Activity [26]: Dose-Dependent Effect
- Activity [27]: inactive
- Activity [28]: Dose-Dependent Effect
- Activity [29]: inactive
- Activity [30]: inactive
- Activity [31]: Active
- Activity [32]: Active

SMILES: CCCCC[C@@H]1C/C=C/C=C/C[C@H](C)/C=C(\C)[C@@H](OC)C/C=C/[C@@H](O)CC(=O)O1
- Activity [33]: Active
- Activity [34]: inactive
- Activity [35]: inactive
- Activity [36]: inactive
- IC50 [11]: 23 µM
- Activity [18]: Active
- IC50 at 16 h [24]: 20.2 µM

SMILES: C/C=C/C/C(C)=C\[C@@H]1C/C=C/C=C/C[C@H](C)/C=C(\C)[C@@H](OC)C/C=C/[C@@H](O)CC(=O)O1
- IC50 [11]: 8.9 µM
- IC50 at 16 h [24]: 18.1 µM
